pKi: −log10 of the molar value.
Columns and labels:
[1] = target: T1, Adenosine deaminase (Bos taurus, UniProt P56658); experiment: Inhibition of bovine adenosine deaminase pre-incubated for 5 mins before adenosine addition; conditions: for pKi: read-out: Ki
T1 sequence (P56658 whole entry): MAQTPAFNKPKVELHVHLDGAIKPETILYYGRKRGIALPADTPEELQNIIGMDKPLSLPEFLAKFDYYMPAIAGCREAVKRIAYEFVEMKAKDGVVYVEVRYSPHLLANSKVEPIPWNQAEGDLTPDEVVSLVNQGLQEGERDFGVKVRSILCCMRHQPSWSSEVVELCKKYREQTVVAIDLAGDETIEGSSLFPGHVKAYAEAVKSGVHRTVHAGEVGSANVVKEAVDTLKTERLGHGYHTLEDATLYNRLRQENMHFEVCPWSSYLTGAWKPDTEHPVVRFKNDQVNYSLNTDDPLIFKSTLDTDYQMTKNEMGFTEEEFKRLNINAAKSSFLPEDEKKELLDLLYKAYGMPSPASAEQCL

[2] = Drug metabolism in mouse liver microsomes assessed as drug recovery pre-incubated at 37 degC for 5 mins before NADPH addition and measured after 30 mins by LC/MS/MS method; format: ADME, microsome; conditions: read-out: Drug recovery
[3] = Drug metabolism in human liver microsomes assessed as drug recovery pre-incubated at 37 degC for 5 mins before NADPH addition and measured after 30 mins by LC/MS/MS method; format: ADME, microsome; conditions: read-out: Drug recovery
[4] = Drug metabolism in mouse liver microsomes assessed as drug recovery pre-incubated at 37 degC for 5 mins measured after 30 mins in absence of NADPH by LC/MS/MS method; format: ADME, microsome; conditions: read-out: Drug recovery
[5] = Half life in human liver microsomes pre-incubated at 37 degC for 5 mins before NADPH addition and measured after 30 mins by LC/MS/MS method; format: ADME, microsome
[6] = Half life in mouse liver microsomes pre-incubated at 37 degC for 5 mins before NADPH addition and measured after 30 mins by LC/MS/MS method; format: ADME, microsome
[7] = Half life in rat liver microsomes pre-incubated at 37 degC for 5 mins before NADPH addition and measured after 30 mins by LC/MS/MS method; format: ADME, microsome
[8] = Drug metabolism in rat liver microsomes assessed as metabolic turnover rate per 0.125 mg/ml protein pre-incubated at 37 degC for 5 mins before NADPH addition and measured after 30 mins by LC/MS/MS method; format: ADME, microsome; conditions: 0.5 h
[9] = Drug metabolism in rat liver microsomes assessed as drug recovery pre-incubated at 37 degC for 5 mins measured after 30 mins in absence of NADPH by LC/MS/MS method; format: ADME, microsome; conditions: read-out: Drug recovery
[10] = Drug metabolism in human liver microsomes assessed as drug recovery pre-incubated at 37 degC for 5 mins measured after 30 mins in absence of NADPH by LC/MS/MS method; format: ADME, microsome; conditions: read-out: Drug recovery
[11] = Drug metabolism in rat liver microsomes assessed as drug recovery pre-incubated at 37 degC for 5 mins before NADPH addition and measured after 30 mins by LC/MS/MS method; format: ADME, microsome; conditions: read-out: Drug recovery
[12] = Drug metabolism in human liver microsomes assessed as metabolic turnover rate per 0.125 mg/ml protein pre-incubated at 37 degC for 5 mins before NADPH addition and measured after 30 mins by LC/MS/MS method; format: ADME, microsome; conditions: 0.5 h
[13] = Drug metabolism in mouse liver microsomes assessed as metabolic turnover rate per 0.125 mg/ml protein pre-incubated at 37 degC for 5 mins before NADPH addition and measured after 30 mins by LC/MS/MS method; format: ADME, microsome; conditions: 0.5 h
[14] = AUC (0 to t) in Wistar rat at 3 mg/kg, iv after 0.25 to 24 hrs by LC/MS/MS method; format: ADME, organism-based; parameters: time upper 24 hr, dose 3 mg/kg, time lower 0.25 hr, route intravenous; conditions: in vivo
Procedure, shortened: (§1)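 Male Wistar rats were given a single intravenous dose. The vehicle was NMP 10%, PEG-300 15%, and 0.1M ammonium acetate buffer q.s. (pH 3). Plasma concentration–time profiles were used to derive AUC0-t, Vss, clearance (mL/min/kg) and t1/2.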

[15] = Clearance in Wistar rat at 3 mg/kg, iv after 0.25 to 24 hrs by LC/MS/MS method; format: ADME, organism-based; conditions: in vivo; procedure, shortened: as §1
[16] = Volume of distribution at steady state in Wistar rat at 3 mg/kg, iv after 0.25 to 24 hrs by LC/MS/MS method; format: ADME, organism-based; conditions: in vivo, read-out: Vdss; procedure, shortened: as §1
[17] = Half life in Wistar rat at 3 mg/kg, iv after 0.25 to 24 hrs by LC/MS/MS method; format: ADME, organism-based; conditions: in vivo; procedure, shortened: as §1

| Structure (SMILES) | pKi [1] | remaining at 0.5 h [2] [%] | remaining at 0.5 h [3] [%] | remaining at 0.5 h [4] [%] | half-life [5] [min] | half-life [6] [min] | half-life [7] [min] | Drug metabolism [8] [nmol/min/mg] | remaining at 0.5 h [9] [%] | remaining at 0.5 h [10] [%] | remaining at 0.5 h [11] [%] | Drug metabolism [12] [nmol/min/mg] | Drug metabolism [13] [nmol/min/mg] | other results |
| --- | --- | --- | --- | --- | --- | --- | --- | --- | --- | --- | --- | --- | --- | --- |
| C[C@H](O)[C@@H](CCc1cccc(Br)c1)n1cnc2c(N)ncnc21 | 9.22 | – | – | – | – | – | – | – | – | – | – | – | – | – |
| C[C@H](O)[C@@H](CCc1cccc(C(=O)N2CCCC2)c1)n1cnc2c(N)ncnc21 | 8.66 | – | – | – | – | – | – | – | – | – | – | – | – | – |
| C[C@H](O)[C@@H](CCc1cccc(-c2ccccn2)c1)n1cnc2c(N)ncnc21 | 8.64 | 58 | 82 | 100 | > 30 | > 30 | > 30 | 0.12 | 100 | 91 | 64 | 0.06 | 0.15 | – |
| C[C@H](O)[C@@H](CCc1cccc(C(=O)NC2CCCC2)c1)n1cnc2c(N)ncnc21 | 8.74 | – | – | – | – | – | – | – | – | – | – | – | – | – |
| C[C@H](O)[C@@H](CCc1ccc(C(F)(F)F)cc1)n1ccc2c(N)ncnc21 | – | – | – | – | – | – | – | – | – | – | – | – | – | Ki [1]: Not Active |
| Cc1ccccc1SC[C@H]([C@H](C)O)n1cnc2c(N)ncnc21 | 7.18 | – | – | – | – | – | – | – | – | – | – | – | – | – |
| Cc1cccc(SC[C@H]([C@H](C)O)n2cnc3c(N)ncnc32)c1 | 7.31 | – | – | – | – | – | – | – | – | – | – | – | – | – |
| CCCCSC[C@H]([C@H](C)O)n1cnc2c(N)ncnc21 | 7.27 | 100 | 94 | 94 | > 30 | > 30 | > 30 | 0.04 | 97 | 85 | 86 | < 0.04 | < 0.04 | – |
| C[C@H](O)[C@@H](CCc1cccc(-c2cnccn2)c1)n1cnc2c(N)ncnc21 | 8.72 | 57 | 71 | 94 | > 30 | > 30 | > 30 | < 0.04 | 85 | 94 | 90 | 0.09 | 0.16 | – |
| C[C@H](O)[C@@H](CCc1cccc(C(F)(F)F)c1)n1cnc2c(N)ncnc21 | 8.96 | 74 | 80 | 89 | > 30 | > 30 | > 30 | 0.04 | 91 | 95 | 86 | 0.06 | 0.08 | AUC(0-t) [14]: 1.61 µM·h; clearance [15]: 85 mL/min/kg; Vd [16]: 1.88 L/kg; half-life [17]: < 30 min |
| C[C@H](O)[C@@H](CCc1cccc(C(F)(F)F)c1)n1ccc2c(N)ncnc21 | – | – | – | – | – | – | – | – | – | – | – | – | – | Ki [1]: Not Active |
| C[C@H](O)[C@@H](CCc1ccc(C(F)(F)F)cc1)n1ncc2c(N)ncnc21 | – | – | – | – | – | – | – | – | – | – | – | – | – | Ki [1]: Not Active |
| CCc1ccc(CC[C@H]([C@H](C)O)n2cnc3c(N)ncnc32)s1 | 8.68 | 64 | 76 | 90 | > 30 | > 30 | > 30 | 0.15 | 95 | 95 | 58 | 0.07 | 0.11 | – |
| C[C@H](O)[C@@H](CCc1cccc(C(N)=O)c1)n1cnc2c(N)ncnc21 | 8.54 | – | – | – | – | – | – | – | – | – | – | – | – | – |
| CC(=O)[C@@H](CCc1ccc(C(F)(F)F)cc1)n1cnc2c(N)ncnc21 | – | – | – | – | – | – | – | – | – | – | – | – | – | Ki [1]: Not Active |
| COC(=O)c1cccc(CC[C@H]([C@H](C)O)n2cnc3c(N)ncnc32)c1 | 8.66 | 88 | 68 | 100 | > 30 | > 30 | > 30 | < 0.04 | 99 | 65 | 96 | 0.1 | 0.04 | – |
| C[C@H](O)[C@@H](CCc1ccc(C(F)(F)F)cc1)n1cnc2c(N)ncnc21 | 8.28 | 85 | 99 | 94 | > 30 | > 30 | > 30 | < 0.04 | 93 | 95 | 93 | < 0.04 | 0.04 | AUC(0-t) [14]: 2.21 µM·h; clearance [15]: 59 mL/min/kg; Vd [16]: 7.01 L/kg; half-life [17]: 133 min |
| C[C@H](O)[C@@H](CCc1ccccc1C(F)(F)F)n1cnc2c(N)ncnc21 | 8.21 | – | – | – | – | – | – | – | – | – | – | – | – | – |
| C[C@H](O)[C@@H](CCc1ccc(C(F)(F)F)cc1)n1cnc(C(N)=O)c1 | 7.54 | – | – | – | – | – | – | – | – | – | – | – | – | – |
| C[C@H](O)[C@@H](CCc1cccc(C(F)(F)F)c1)n1ncc2c(N)ncnc21 | – | – | – | – | – | – | – | – | – | – | – | – | – | Ki [1]: Not Active |

Further lines, with some results ahead:

| pKi [1] | remaining at 0.5 h [2] [%] | remaining at 0.5 h [3] [%] | remaining at 0.5 h [4] [%] | half-life [5] [min] | half-life [6] [min] | half-life [7] [min] | Drug metabolism [8] [nmol/min/mg] | remaining at 0.5 h [9] [%] | remaining at 0.5 h [10] [%] | remaining at 0.5 h [11] [%] | Drug metabolism [12] [nmol/min/mg] | Drug metabolism [13] [nmol/min/mg] | Structure (SMILES) | other results |
| --- | --- | --- | --- | --- | --- | --- | --- | --- | --- | --- | --- | --- | --- | --- |
| 7.28 | – | – | – | – | – | – | – | – | – | – | – | – | C[C@H](O)[C@@H](CCc1cccc(C(=O)O)c1)n1cnc2c(N)ncnc21 | – |
| 8.72 | 77 | 65 | 92 | > 30 | > 30 | 13 | 0.44 | 94 | 83 | 19 | 0.11 | 0.07 | C[C@H](O)[C@@H](CCC1CCCCC1)n1cnc2c(N)ncnc21 | – |
| 8.80 | – | – | – | – | – | – | – | – | – | – | – | – | C[C@H](O)[C@@H](CCc1cccc(F)c1)n1cnc2c(N)ncnc21 | – |
| 7.16 | – | – | – | – | – | – | – | – | – | – | – | – | CC(C)(O)[C@@H](CCc1ccc(C(F)(F)F)cc1)n1cnc2c(N)ncnc21 | – |
| 8.59 | 65 | 84 | 92 | > 30 | > 30 | > 30 | 0.09 | 91 | 100 | 76 | 0.05 | 0.1 | C[C@H](O)[C@@H](CCc1cccc(-c2nccs2)c1)n1cnc2c(N)ncnc21 | – |
| 6.87 | – | – | – | – | – | – | – | – | – | – | – | – | C[C@H](O)[C@@H](CSc1ccccc1)n1cnc2c(N)ncnc21 | – |
| 8.74 | – | – | – | – | – | – | – | – | – | – | – | – | C[C@H](O)[C@@H](CCc1cccc(C(=O)N(C)C)c1)n1cnc2c(N)ncnc21 | – |
| 8.57 | 100 | 90 | 96 | > 30 | > 30 | > 30 | < 0.04 | 100 | 92 | 91 | < 0.04 | < 0.04 | CNC(=O)c1cccc(CC[C@H]([C@H](C)O)n2cnc3c(N)ncnc32)c1 | – |
| 8.34 | – | – | – | – | – | – | – | – | – | – | – | – | C[C@H](O)[C@@H](CCc1cccc(CO)c1)n1cnc2c(N)ncnc21 | – |
| 7.60 | 43 | 83 | 100 | > 100 | 25 | > 100 | 0.05 | 100 | 89 | 83 | 0.05 | 0.22 | C[C@H](O)[C@@H](CSc1cccc(C(F)(F)F)c1)n1cnc2c(N)ncnc21 | – |

Reference: ChEMBL document CHEMBL4177582, “Modifications of flexible nonyl chain and nucleobase head group of (+)-erythro-9-(2's-hydroxy-3's-nonyl)adenine [(+)-EHNA] as adenosine deaminase inhibitors” (Bioorg Med Chem, 2017)
